Results taken from ChEMBL document CHEMBL1136016, “Synthesis, biological activity, and molecular modeling investigation of new pyrazolo[4,3-e]-1,2,4-triazolo[1,5-c]pyrimidine derivatives as human A(3) adenosine receptor antagonists” (J Med Chem, 2002).

Assays:
[1] = molecular target: Adenosine receptors; A1 & A3 (Homo sapiens) (UniProt P30542+P0DMS8); assay: Selectivity ratio (hA1/hA3); format: protein assay
Adenosine receptor A1 [2] = molecular target: T1, Adenosine receptor A1 (Homo sapiens, UniProt P30542); assay: Displacement of [3H]DPCPX from human Adenosine A1 receptor expressed in CHO cells; range […]; format: cell-based
T1 sequence (P30542 whole entry): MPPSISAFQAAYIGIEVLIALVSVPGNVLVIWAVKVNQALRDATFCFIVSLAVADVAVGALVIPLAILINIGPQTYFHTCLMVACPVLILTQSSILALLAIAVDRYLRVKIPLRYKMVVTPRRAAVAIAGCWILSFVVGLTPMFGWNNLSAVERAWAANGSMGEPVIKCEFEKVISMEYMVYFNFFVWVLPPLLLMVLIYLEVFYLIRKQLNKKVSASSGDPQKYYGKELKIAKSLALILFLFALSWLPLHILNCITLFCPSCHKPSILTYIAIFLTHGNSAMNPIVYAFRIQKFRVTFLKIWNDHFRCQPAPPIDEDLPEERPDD
Method in brief: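 Competition binding on membranes of CHO cells stably expressing human A1 receptor, resuspended in 50 mM Tris HCl pH 7.4. Incubation 120 min at 25 °C with 1 nM [3H]DPCPX, 50 µg protein per assay and at least six to eight test concentrations. CHA defined nonspecific binding. Bound ligand separated on glass-fibre filters and counted; n = 3-6.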

[3] = molecular target: Adenosine receptors; A2b & A3 (Homo sapiens) (UniProt P29275+P0DMS8); assay: Selectivity ratio (h2B/hA3); format: protein assay
Adenosine receptor A2b [4] = molecular target: T2, Adenosine receptor A2b (Homo sapiens, UniProt P29275); assay: Displacement of [3H]DPCPX from human Adenosine A2B receptor expressed in HEK293 cells; range 67-141; format: cell-based
T2 sequence (P29275 whole entry): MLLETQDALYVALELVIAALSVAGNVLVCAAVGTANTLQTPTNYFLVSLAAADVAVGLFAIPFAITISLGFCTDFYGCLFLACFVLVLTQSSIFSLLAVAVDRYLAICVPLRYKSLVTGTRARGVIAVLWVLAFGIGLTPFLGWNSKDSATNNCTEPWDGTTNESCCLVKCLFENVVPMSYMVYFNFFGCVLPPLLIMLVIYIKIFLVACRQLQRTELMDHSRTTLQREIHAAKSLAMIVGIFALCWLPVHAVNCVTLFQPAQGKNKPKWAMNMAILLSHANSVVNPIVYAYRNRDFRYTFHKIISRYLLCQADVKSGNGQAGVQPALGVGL
Method in brief: (§1)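 Competition binding on membranes of HEK-293 cells carrying recombinant human A2B receptor. Incubation 60 min at 25 °C in 50 mM Tris HCl pH 7.4 with 10 mM MgCl2, 1 mM EDTA, 0.1 mM benzamidine and 2 IU/mL adenosine deaminase. Radioligand 40 nM [3H]DPCPX, at least six to eight test concentrations. NECA defined nonspecific binding. Bound ligand separated on glass-fibre filters and counted; n = 3-6.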

Adenosine receptor A2a [5] = molecular target: T3, Adenosine receptor A2a (Homo sapiens, UniProt P29274); assay: Displacement of [3H]SCH-58,261 from human Adenosine A2A receptor expressed in HEK293 cells; range 122-187; format: cell-based
Adenosine receptor A3 [6] = molecular target: T4, Adenosine receptor A3 (Homo sapiens, UniProt P0DMS8); assay: Displacement of [3H]MRE3008-F20 from human Adenosine A3 receptor expressed in HEK cells; range 0.23-0.40; format: cell-based, HEK293
T4 sequence (P0DMS8 whole entry): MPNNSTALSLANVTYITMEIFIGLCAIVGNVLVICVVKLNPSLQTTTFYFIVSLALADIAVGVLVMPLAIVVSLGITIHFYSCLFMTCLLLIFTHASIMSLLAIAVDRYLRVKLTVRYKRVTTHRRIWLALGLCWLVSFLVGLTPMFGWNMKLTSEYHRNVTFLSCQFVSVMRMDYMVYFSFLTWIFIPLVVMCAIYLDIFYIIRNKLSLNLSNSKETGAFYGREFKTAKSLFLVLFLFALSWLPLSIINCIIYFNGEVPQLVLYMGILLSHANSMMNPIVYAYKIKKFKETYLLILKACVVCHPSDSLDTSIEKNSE

Adenosine receptor A2b [7] = molecular target: T2, Adenosine receptor A2b; assay: Displacement of [3H]DPCPX from human Adenosine A2B receptor expressed in HEK293 cells; range 89-116; format: cell-based
Method in brief: (§2)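 Membranes from HEK-293 cells with human recombinant A2B receptor. Incubation 60 min at 25 °C in 50 mM Tris HCl, 10 mM MgCl2, 1 mM EDTA, 0.1 mM benzamidine, pH 7.4, with 2 IU/mL adenosine deaminase and 40 nM [3H]DPCPX. At least six to eight test concentrations. Nonspecific binding defined with NECA. n = 3-6.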

Adenosine receptor A1 [8] = molecular target: T1, Adenosine receptor A1; assay: Displacement of [3H]DPCPX from human Adenosine A1 receptor expressed in CHO cells; range 525-691; format: cell-based
Adenosine receptor A3 [9] = molecular target: T4, Adenosine receptor A3; assay: biochemical
Adenosine receptor A2a [10] = molecular target: T3, Adenosine receptor A2a; assay: Displacement of [3H]SCH-58261 from human Adenosine A2A receptor expressed in HEK293 cells; range 312-515; format: cell-based
Adenosine receptor A3 [11] = molecular target: T4, Adenosine receptor A3; assay: Displacement of [3H]MRE3008-F20 from human Adenosine A3 receptor expressed in HEK cells; range 0.13-0.20; format: cell-based, HEK293
Adenosine receptor A2b [12] = molecular target: T2, Adenosine receptor A2b; assay: biochemical
Adenosine receptor A3 [13] = molecular target: T4, Adenosine receptor A3; assay: Inhibition of IB-MECA agonist-mediated cAMP production in membranes of CHO cells expressing human Adenosine A3 receptor; format: functional, cell-based
Method in brief: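 Human A3-CHO membranes (in 50 mM Tris HCl, 10 mM MgCl2, 1 mM EDTA, pH 7.4) were preincubated for 10 min at 37 °C with 5 µM GTP, 0.5 mM Ro 20-1724 and 2.0 IU/mL adenosine deaminase. IB-MECA (100 nM) or antagonist was then added with 1 mM ATP and forskolin for 10 min. The reaction was stopped by 2 min boiling. cAMP was measured by [3H]cAMP competitive protein binding using beef adrenal binding protein, 150 min at 4 °C.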

Adenosine receptor A2a [14] = molecular target: T3, Adenosine receptor A2a; assay: biochemical
Adenosine receptor A1 [15] = molecular target: T1, Adenosine receptor A1; assay: biochemical
Adenosine receptor A1 [16] = molecular target: T1, Adenosine receptor A1; assay: Displacement of [3H]DPCPX from human Adenosine A1 receptor expressed in CHO cells; range 248-276; format: cell-based
Adenosine receptor A2b [17] = molecular target: T2, Adenosine receptor A2b; assay: Displacement of [3H]DPCPX from human Adenosine A2B receptor expressed in HEK293 cells; range 118-146; format: cell-based; method in brief: as §1
Adenosine receptor A3 [18] = molecular target: T4, Adenosine receptor A3; assay: Displacement of [3H]MRE3008-F20 from human Adenosine A3 receptor expressed in HEK cells; range 0.11-0.18; format: cell-based, HEK293
Adenosine receptor A2a [19] = molecular target: T3, Adenosine receptor A2a; assay: Displacement of [3H]SCH-58261 from human Adenosine A2A receptor expressed in HEK293 cells; range 23-40; format: cell-based
Adenosine receptor A2b [20] = molecular target: T2, Adenosine receptor A2b; assay: Displacement of [3H]DPCPX from human Adenosine A2B receptor expressed in HEK293 cells; range 261-336; format: cell-based; method in brief: as §2
Adenosine receptor A1 [21] = molecular target: T1, Adenosine receptor A1; assay: Displacement of [3H]DPCPX from human Adenosine A1 receptor expressed in CHO cells; range 389-640; format: cell-based
Method in brief: (§3)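 Human recombinant A1 receptor in CHO cell membranes, resuspended in 50 mM Tris HCl pH 7.4. Displacement run 120 min at 25 °C with 1 nM [3H]DPCPX, 50 µg protein per assay, and at least six to eight test concentrations. Nonspecific binding defined with CHA. Bound and free separated on glass-fiber filters; filter radioactivity counted. n = 3-6.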

Adenosine receptor A2a [22] = molecular target: T3, Adenosine receptor A2a; assay: Displacement of [3H]SCH-58261 from human Adenosine A2A receptor expressed in HEK293 cells; range 30-54; format: cell-based
Adenosine receptor A3 [23] = molecular target: T4, Adenosine receptor A3; assay: Displacement of [3H]MRE3008-F20 from human Adenosine A3 receptor expressed in HEK cells; range 0.29-0.47; format: cell-based, HEK293
Adenosine receptor A1 [24] = molecular target: T1, Adenosine receptor A1; assay: Displacement of [3H]DPCPX from human Adenosine A1 receptor expressed in CHO cells; range 314-536; format: cell-based
Adenosine receptor A2a [25] = molecular target: T3, Adenosine receptor A2a; assay: Displacement of [3H]SCH-58261 from human Adenosine A2A receptor expressed in HEK293 cells; range 332-426; format: cell-based
Adenosine receptor A2b [26] = molecular target: T2, Adenosine receptor A2b; assay: Displacement of [3H]DPCPX from human Adenosine A2B receptor expressed in HEK293 cells; range 57-105; format: cell-based; method in brief: as §2
Adenosine receptor A3 [27] = molecular target: T4, Adenosine receptor A3; assay: biochemical; remark: listed apart in the source
Adenosine receptor A3 [28] = molecular target: T4, Adenosine receptor A3; assay: Displacement of specific [3H]MRE3008-F20 binding at human Adenosine A3 receptor expressed in HEK cells; value ranges from 39-55; format: cell-based, HEK293
Adenosine receptor A1 [29] = molecular target: T1, Adenosine receptor A1; assay: Displacement of [3H]DPCPX from human Adenosine A1 receptor expressed in CHO cells; format: cell-based; method in brief: as §3
Adenosine receptor A2a [30] = molecular target: T3, Adenosine receptor A2a; assay: Displacement of [3H]SCH-58261 from human Adenosine A2A receptor expressed in HEK293 cells; range 300-414; format: cell-based
Adenosine receptor A2b [31] = molecular target: T2, Adenosine receptor A2b; assay: Displacement of [3H]DPCPX binding at human Adenosine A2B receptor expressed in HEK293 cells; format: cell-based; method in brief: as §2

T3 sequence (P29274 whole entry): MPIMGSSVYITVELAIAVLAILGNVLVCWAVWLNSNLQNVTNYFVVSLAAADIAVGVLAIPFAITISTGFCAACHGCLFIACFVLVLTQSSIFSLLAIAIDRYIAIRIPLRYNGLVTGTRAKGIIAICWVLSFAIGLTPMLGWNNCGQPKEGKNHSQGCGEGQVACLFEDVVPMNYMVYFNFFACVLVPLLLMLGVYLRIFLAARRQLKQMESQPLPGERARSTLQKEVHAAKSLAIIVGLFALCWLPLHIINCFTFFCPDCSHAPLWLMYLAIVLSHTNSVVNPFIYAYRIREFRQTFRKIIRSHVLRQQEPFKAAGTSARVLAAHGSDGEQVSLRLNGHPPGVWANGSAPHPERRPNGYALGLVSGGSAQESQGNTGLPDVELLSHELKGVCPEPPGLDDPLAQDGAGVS

## CCn1cc2c(nc(NC(=O)Nc3ccccc3Cl)n3nc(-c4ccco4)nc23)n1
[1]
  Ratio: 1160
Adenosine receptor A1 [2]
  Ki: 348 nM
[3]
  Ratio: 323
Adenosine receptor A2b [4]
  Ki: 97 nM
Adenosine receptor A2a [5]
  Ki: 150 nM
Adenosine receptor A3 [6]
  Ki: 0.3 nM

## CCCCn1cc2c(nc(NC(=O)Cc3ccccc3)n3nc(-c4ccco4)nc23)n1
Adenosine receptor A2b [7]
  Ki: 101 nM
Adenosine receptor A1 [8]
  Ki: 602 nM
[1]
  Ratio: 542
Adenosine receptor A3 [9]
  Ki: 1.11 nM
Adenosine receptor A2a [10]
  Ki: 400 nM
[3]
  Ratio: 91

## Cn1cc2c(nc(NC(=O)Nc3ccccc3)n3nc(-c4ccco4)nc23)n1
Adenosine receptor A3 [11]
  Ki: 0.16 nM
Adenosine receptor A2b [12]
  Ki: 222 nM
Adenosine receptor A3 [13]
  IC50: 2 nM
[1]
  Ratio: 3710
[3]
  Ratio: 1390
Adenosine receptor A2a [14]
  Ki: 381 nM
Adenosine receptor A1 [15]
  Ki: 594 nM

## CCn1cc2c(nc(NC(=O)Nc3ccc(C)cc3)n3nc(-c4ccco4)nc23)n1
Adenosine receptor A1 [16]
  Ki: 262 nM
[1]
  Ratio: 1870
Adenosine receptor A2b [17]
  Ki: 132 nM
[3]
  Ratio: 943
Adenosine receptor A3 [18]
  Ki: 0.14 nM
Adenosine receptor A2a [19]
  Ki: 30 nM

## CCn1cc2c(nc(NC(=O)Nc3ccc(Br)cc3)n3nc(-c4ccco4)nc23)n1
Adenosine receptor A2b [20]
  Ki: 296 nM
Adenosine receptor A1 [21]
  Ki: 500 nM
[1]
  Ratio: 1350
[3]
  Ratio: 800
Adenosine receptor A2a [22]
  Ki: 40 nM
Adenosine receptor A3 [23]
  Ki: 0.37 nM

## CCCCn1cc2c(nc(NC(=O)Nc3ccc4c(c3)OCO4)n3nc(-c4ccco4)nc23)n1
Adenosine receptor A1 [24]
  Ki: 410 nM
[1]
  Ratio: 820
Adenosine receptor A2a [25]
  Ki: 376 nM
Adenosine receptor A2b [26]
  Ki: 78 nM
[3]
  Ratio: 156
Adenosine receptor A3 [27]
  Ki: 0.5 nM

## CCCCn1cc2c(nc(NC(=O)Nc3ccc(S(=O)(=O)O)cc3)n3nc(-c4ccco4)nc23)n1
Adenosine receptor A3 [28]
  Ki: 47 nM
[1]
  Ratio: > 213
Adenosine receptor A1 [29]
  Ki: > 10000 nM
Adenosine receptor A2a [30]
  Ki: 352 nM
[3]
  Ratio: > 213
Adenosine receptor A2b [31]
  Ki: > 10000 nM
